Reference: ChEMBL document CHEMBL1128465, “Synthesis and evaluation of certain thiosangivamycin analogs as potential inhibitors of cell proliferation and human cytomegalovirus” (J Med Chem, 1995)

Experiments:
HFF = assay: Visual cytotoxicity scored on HFF cells at the time of HCMV plaque enumeration.; assay type: functional, cell-based, Homo sapiens
How it was run: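 Stationary HFF cells not affected by the plaque-assay virus examined microscopically for cytotoxicity, scored at the time HCMV plaques were counted. Top concentration tested 100; averages of two or four experiments, some single.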

Human alphaherpesvirus 1 = assay: Antiviral activity against herpes simplex virus type 1(HSV-1) ELISA method; assay type: functional, organism-based
KB = assay: In vitro inhibition of KB cell proliferation.; assay type: functional, cell-based, Homo sapiens
How it was run: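 KB cells grown over two population doublings of untreated controls with compound; proliferation quantified by crystal violet staining and spectrophotometric reading of dye eluted from stained cells. Values are IC50s averaged from two or four experiments, some from a single experiment.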

Human betaherpesvirus 5 [1] = assay: In vitro antiviral activity against human cytomegalovirus by plaque method.; assay type: functional, organism-based
How it was run: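 HCMV plaque reduction assay; result given as IC50 (concentration reducing plaque number by 50%). Averages from two or four experiments, some from a single experiment; highest concentration tested 100.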

Human betaherpesvirus 5 [2] = assay: In vitro antiviral activity against human cytomegalovirus by yield reduction assay.; assay type: functional
How it was run: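 HCMV yield reduction assay; result given as IC90. Averages from two or four experiments, some single; highest concentration tested 100.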

L1210 = assay: Inhibition of L1210 murine leukemic cells proliferation in vitro; assay type: functional, cell-based, Mus musculus
How it was run: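 L1210 murine leukemia cells grown with compound; cell counts taken at 0, 48 and 96 h. Where growth rate in treated cultures fell during the run, the 48–96 h rate was used.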

IC50 (Human alphaherpesvirus 1; Human alphaherpesvirus 1) [µM]	IC50 (KB; Homo sapiens, KB) [µM]	IC50 (Human betaherpesvirus 5 [1]; Human betaherpesvirus 5) [µM]	IC90 (Human betaherpesvirus 5 [2]; Human betaherpesvirus 5) [µM]	IC50 (L1210; Mus musculus, L1210) [µM]	Compound	IC50 (HFF; Homo sapiens, HFF) [µM]	IC50 (KB; kb) [µM]	IC90 (Human betaherpesvirus 5 [2]) [µM]	IC50 (L1210; l1210) [µM]	IC50 (HFF; hff) [µM]	IC50 (Human alphaherpesvirus 1) [µM]	IC50 (Human betaherpesvirus 5 [1]) [µM]
320	–	–	110	100	N#Cc1cn([C@@H]2O[C@H](CO)[C@@H](O)[C@@H]2N)c2ncnc(N)c12	> 100	–	–	–	–	–	–
14	5	2.7	5	3	NC(=S)c1cn(C2C=CC(CO)O2)c2ncnc(N)c12 (stereo not given)	18	–	–	–	–	–	–
6	11	2.5	12	24	NC(=S)c1cn(C2CCC(CO)O2)c2ncnc(N)c12 (stereo not given)	29	–	–	–	–	–	–
4.5	25	35	13	80	N#Cc1cn([C@H]2C[C@H](O)[C@@H](CO)O2)c2ncnc(N)c12	66	–	–	–	–	–	–
58	3	0.5	3	0.6	NC(=S)c1cn(C2OC(CO)CC2O)c2ncnc(N)c12 (stereo not given)	2.1	–	–	–	–	–	–
8.2	7	5.7	15	3.9	NC(=S)c1cn([C@H]2C[C@H](O)[C@@H](CO)O2)c2ncnc(N)c12	41	–	–	–	–	–	–
2.6	4	0.4	1.4	0.1	N#Cc1cn(C2OC(CO)CC2O)c2ncnc(N)c12 (stereo not given)	3	–	–	–	–	–	–
28	2.5	1.6	41	2	N=C(S)c1cn([C@@H]2O[C@H](CO)[C@@H](O)[C@@H]2N)c2ncnc(N)c12	73	–	–	–	–	–	–
–	0.5	3.1	–	3	C[C@H]1OC(n2cc(C(=N)S)c3c(N)ncnc32)[C@H](O)[C@@H]1O (stereo not given in full)	3.2	–	–	–	–	–	–

The remaining lines, values behind:

Compound	IC50 (Human alphaherpesvirus 1; Human alphaherpesvirus 1) [µM]	IC50 (KB; Homo sapiens, KB) [µM]	IC50 (Human betaherpesvirus 5 [1]; Human betaherpesvirus 5) [µM]	IC90 (Human betaherpesvirus 5 [2]; Human betaherpesvirus 5) [µM]	IC50 (L1210; Mus musculus, L1210) [µM]	IC50 (HFF; Homo sapiens, HFF) [µM]	IC50 (KB; kb) [µM]	IC90 (Human betaherpesvirus 5 [2]) [µM]	IC50 (L1210; l1210) [µM]	IC50 (HFF; hff) [µM]	IC50 (Human alphaherpesvirus 1) [µM]	IC50 (Human betaherpesvirus 5 [1]) [µM]
N#Cc1cn(C2C=CC(CO)O2)c2ncnc(N)c12 (stereo not given)	41	176	5.1	> 100	–	> 100	–	–	–	–	–	–
N#Cc1cn([C@@H]2O[C@H](CO)[C@@H](O)[C@H]2O)c2ncnc(N)c12 (stereo in doubt; 6) [TOYOCAMYCIN]	–	–	–	–	–	–	17	14	–	–	–	–
Nc1nc2c(ncn2COC(CO)CO)c(=O)[nH]1 [GANCICLOVIR]	–	> 100	–	1.8	–	> 100	–	–	–	–	–	–
NC(=S)c1cn([C@@H]2O[C@H](CO)[C@@H](O)[C@H]2O)c2ncnc(N)c12	–	0.03	0.4	0.1	0.03	0.32	–	–	–	–	–	–
NC(=S)c1cn([C@@H]2O[C@H](CO)[C@H](O)[C@H]2O)c2ncnc(N)c12	1.9	1	0.6	0.4	0.5	0.6	–	–	–	–	–	–
N#Cc1cn(C2CCC(CO)O2)c2ncnc(N)c12 (stereo not given)	21	88	19	90	–	> 100	–	–	–	–	–	–
N#Cc1cn([C@@H]2O[C@H](CO)[C@@H](O)[C@H]2O)c2ncnc(N)c12 (stereo in doubt; 2) [TOYOCAMYCIN]	–	–	–	–	–	–	0.1	0.3	0.1	0.3	0.4	0.3
N#Cc1cn([C@@H]2O[C@H](CO)[C@@H](O)[C@H]2O)c2ncnc(N)c12 (stereo in doubt; A) [TOYOCAMYCIN]	–	–	–	–	–	–	–	–	–	0.03	–	0.1
NC(=S)c1cn([C@@H]2O[C@H](CO)[C@@H](O)[C@@H]2O)c2ncnc(N)c12	4.7	2	0.9	1.9	5	29	–	–	–	–	–	–
